pEC50: −log10 of the molar value. Activity calls are given as the source filed them.
Key:
[1] = target: T1, G-protein coupled receptor 84 (Homo sapiens, UniProt Q9NQS5); test: Agonist activity at human GPR84 expressed in CHO cells assessed as beta-arrestin recruitment at 10 uM after 90 mins by beta-galactosidase complementation assay relative to embelin; assay type: cell-based
Method in brief: (§1)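 CHO cells co-expressing human GPR84–β-galactosidase fragment and β-arrestin–complementary fragment, 20,000 per well. Compounds in DMSO (final ≤1 %) added for 90 min, then detection reagent for 60 min at rt; luminescence read. Three to five independent experiments in duplicate.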

[2] = target: T2, Free fatty acid receptor 4 (Homo sapiens) (UniProt Q5NUL3); test: Agonist activity at human FFAR4 expressed in CHO cells assessed as beta-arrestin recruitment at 10 uM after 90 mins by beta-galactosidase complementation assay; assay type: cell-based
T2 sequence (whole entry): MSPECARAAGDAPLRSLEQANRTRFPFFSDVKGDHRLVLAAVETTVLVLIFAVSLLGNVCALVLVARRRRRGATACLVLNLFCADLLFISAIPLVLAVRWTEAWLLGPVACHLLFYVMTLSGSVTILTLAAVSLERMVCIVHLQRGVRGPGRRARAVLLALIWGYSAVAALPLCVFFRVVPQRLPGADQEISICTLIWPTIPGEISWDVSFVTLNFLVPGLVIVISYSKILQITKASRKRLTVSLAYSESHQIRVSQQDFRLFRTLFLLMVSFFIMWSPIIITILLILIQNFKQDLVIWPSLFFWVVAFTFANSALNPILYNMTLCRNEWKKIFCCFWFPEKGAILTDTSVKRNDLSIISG
Method in brief: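 Human FFAR4 in CHO β-galactosidase complementation cells, 30,000 per well, serum-free F12 ~4 h before assay; final DMSO 1 %, compounds 10 µM. Agonist mode: 90 min with agonist, then detection 60 min rt dark; luminescence. 3–4 experiments in duplicate.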

[3] = target: G-protein coupled receptor 35 (Homo sapiens) (UniProt Q9HC97); test: Agonist activity at human GPR35 at 10 uM
[4] = target: T1, G-protein coupled receptor 84; test: Agonist activity at Gi coupled human GPR84 expressed in CHO cells assessed as inhibition of forskolin-induced cAMP accumulation after 15 mins in presence of [3H]-cAMP by radiometric assay; assay type: functional, cell-based
Method in brief: (§2)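 Forskolin (10 µM) added with or without test compound for 15 min. Cells lysed in hot (90 °C) EDTA/Triton X-100 solution. cAMP measured radiometrically with bovine adrenal binding protein and [³H]cAMP, expressed as % of forskolin-alone response.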

[5] = Stability of the compound in 1 mM sodium hydroxide solution at 100 uM at pH 11 up to 24 hrs by HPLC-MS analysis; assay type: physicochemical; details: buffer, pH 11, 24 h
Method in brief: (§3)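 Stock (2.5 mM in methanol/acetonitrile 1:1) diluted to 100 µM final in water, 0.01 % aqueous ammonia (pH 9), 1 mM NaOH (pH 11), or artificial gastric acid (pepsin, NaCl, HCl; pH 1.2). Incubated at 37 °C up to 24 h, sampled at intervals. Analysed by LC-ESI-MS on C18 at 25 °C with water/2 mM ammonium acetate–acetonitrile gradient.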

[6] = Stability of the compound in water at 100 uM up to 24 hrs by HPLC-MS analysis; assay type: physicochemical; details: buffer; method in brief: as §3
[7] = Stability of the compound in 0.01% ammonia solution at 100 uM at pH 9 up to 24 hrs by HPLC-MS analysis; assay type: physicochemical; details: buffer, pH 9, 24 h; method in brief: as §3
[8] = target: T2, Free fatty acid receptor 4 (Homo sapiens); test: Antagonist activity at human FFAR4 expressed in CHO cells assessed as inhibition of TUG-89-induced beta-arrestin recruitment at 10 uM preincubated for 30 mins followed by TUG-89 addition measured after 90 mins by beta-galactosidase complementation assay; assay type: cell-based
[9] = target: T1, G-protein coupled receptor 84; test: Agonist activity at human GPR84 expressed in CHO cells assessed as beta-arrestin recruitment after 90 mins by beta-galactosidase complementation assay; assay type: cell-based; method in brief: as §1
[10] = target: T1, G-protein coupled receptor 84; test: Agonist activity at Gi coupled human GPR84 expressed in CHO cells assessed as inhibition of forskolin-induced cAMP accumulation at 10 uM after 15 mins in presence of [3H]-cAMP by radiometric assay relative to decanoic acid; assay type: functional, cell-based; method in brief: as §2
[11] = test system: CHO; test: Effect on forskolin-induced cAMP accumulation in CHO cells preincubated for 5 mins followed by forskolin addition measured after 15 mins in presence of [3H]-cAMP by radiometric assay; assay type: ADME, cell-based, Cricetulus griseus; details: chinese hamster, 0.25 h
Method in brief: as §2, with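 “CHO cells stably expressing human GPR84, or the parent non-transfected CHO line, incubated in HBSS (pH 7.4) at 37 °C with RO-20-1724 (final 40 µM). Forskolin” for “Forskolin”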

[12] = Stability of the compound in pH 1.2 artificial gastric fluid containing HCl, NaCl and pepsin assessed as parent compound remaining at 100 uM after 4 hrs by HPLC-MS analysis; method in brief: as §3
[13] = target: T3, Free fatty acid receptor 1 (Homo sapiens, UniProt O14842); test: Agonist activity at Gq protein coupled human FFAR1 expressed in human 1321N1 cells assessed as induction of intracellular calcium level at 10 uM measured at 1.2 secs time interval by Fluo-4-AM dye based fluorescence assay; assay type: functional, cell-based
Method in brief: (§4)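 1321N1 astrocytoma cells retrovirally expressing human FFAR1, 50,000 per well, loaded 60 min at rt in dark with 3 µM Fluo-4-AM and 0.06 % Pluronic F-127 in HBSS. Compounds at 10 µM final; antagonist mode uses 30 min preincubation before TUG-424 (final 1 µM). Fluorescence at 520 nm (excitation 485 nm), 90 reads at 1.2 s intervals. Normalized to TUG-424 at 10 µM (agonist) or 1 µM (antagonist).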

[14] = target: T1, G-protein coupled receptor 84; test: Ratio of EC50 for human GPR84 expressed in CHO cells assessed as beta-arrestin recruitment to EC50 for Gi coupled human GPR84 expressed in CHO cells assessed as inhibition of forskolin-induced cAMP accumulation; assay type: functional, cell-based
[15] = target: T4, Aryl hydrocarbon receptor (Homo sapiens, UniProt P35869); test: Activation of AhR in human HepG2 cells assessed as induction of CYP1A1 mRNA expression at 20 uM after 18 hrs by RT-PCR method; assay type: ADME, cell-based
T4 sequence (P35869 whole entry): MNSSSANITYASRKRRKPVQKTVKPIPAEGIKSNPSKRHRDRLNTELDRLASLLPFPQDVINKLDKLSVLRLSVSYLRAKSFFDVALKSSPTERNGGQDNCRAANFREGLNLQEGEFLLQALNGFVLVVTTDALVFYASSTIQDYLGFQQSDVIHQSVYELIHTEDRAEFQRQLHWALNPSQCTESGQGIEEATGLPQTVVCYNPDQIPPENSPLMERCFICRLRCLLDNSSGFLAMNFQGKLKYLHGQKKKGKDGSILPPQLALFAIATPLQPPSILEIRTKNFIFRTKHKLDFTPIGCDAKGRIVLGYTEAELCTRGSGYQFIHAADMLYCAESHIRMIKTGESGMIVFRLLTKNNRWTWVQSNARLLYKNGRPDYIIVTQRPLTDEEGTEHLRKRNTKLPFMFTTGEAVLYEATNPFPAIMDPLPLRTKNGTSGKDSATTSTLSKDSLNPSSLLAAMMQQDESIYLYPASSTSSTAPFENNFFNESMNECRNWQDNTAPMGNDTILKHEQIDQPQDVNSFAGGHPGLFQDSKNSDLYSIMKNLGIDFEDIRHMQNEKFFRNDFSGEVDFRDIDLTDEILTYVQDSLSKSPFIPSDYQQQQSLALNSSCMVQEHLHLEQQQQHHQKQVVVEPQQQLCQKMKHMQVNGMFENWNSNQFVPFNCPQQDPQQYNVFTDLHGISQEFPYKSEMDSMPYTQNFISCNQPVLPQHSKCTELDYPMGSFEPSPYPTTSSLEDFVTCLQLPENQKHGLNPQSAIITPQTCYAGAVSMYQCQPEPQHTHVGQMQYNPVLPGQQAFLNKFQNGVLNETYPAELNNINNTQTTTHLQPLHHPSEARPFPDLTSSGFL
Method in brief: (§5)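 HepG2 cells (3x10^5 cells/ml) stimulated 18 h with 5 µM or 20 µM test compound or left untreated; 3-methylcholanthrene (10 µM) as positive control. RNA extracted for read-out; three independent experiments.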

[16] = target: T1, G-protein coupled receptor 84; test: Positive allosteric modulation of Gi coupled human GPR84 expressed in CHO cells assessed as potentiation of decanoic acid-induced inhibition of forskolin-induced cAMP accumulation by measuring increase in fold shift in decanoic acid EC50 at 0.1 to 30 uM after 15 mins in presence of [3H]-cAMP by radiometric assay; assay type: functional, cell-based
[17] = target: T1, G-protein coupled receptor 84; test: Antagonist activity at Gi coupled human GPR84 expressed in CHO cells assessed as inhibition of decanoic acid-induced receptor activation at 10 uM; assay type: cell-based
[18] = target: T1, G-protein coupled receptor 84; test: Agonist activity at Gi coupled human GPR84 expressed in CHO cells assessed as inhibition of forskolin-induced cAMP accumulation up to 100 uM preincubated for 5 mins followed by forskolin addition measured after 15 mins in presence of [3H]-cAMP by radiometric assay; assay type: functional, cell-based
Method in brief: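 Concentration-response in CHO-hGPR84 cells. Compound preincubated 5 min, then forskolin 10 µM added for a further 15 min. Maximal forskolin-induced cAMP without agonist set as 100 %. […] Mean ± SEM of 3 independent experiments in duplicate.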

[19] = target: T4, Aryl hydrocarbon receptor; test: Activation of AhR in human HepG2 cells assessed as induction of CYP1A1 mRNA expression at 10 uM after 18 hrs by RT-PCR method; assay type: ADME, cell-based
Method in brief: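 HepG2 cells seeded at 3x10^5 cells/ml were exposed to compound for 18 h alongside untreated cells and a 3-methylcholanthrene (10 µM) positive control. Total RNA was then extracted for transcript measurement. Three independent experiments were run.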

[20] = target: T3, Free fatty acid receptor 1; test: Antagonist activity at Gq protein coupled human FFAR1 expressed in human 1321N1 cells assessed as inhibition of TUG-424-induced intracellular calcium level preincubated for 30 mins followed by TUG-424 addition measured at 1.2 secs time interval by Fluo-4-AM dye based fluorescence assay; assay type: functional, cell-based; method in brief: as §4
[21] = Stability of the compound in pH 1.2 artificial gastric fluid containing HCl, NaCl and pepsin assessed as parent compound remaining at 100 uM after 2 hrs by HPLC-MS analysis; method in brief: as §3
[22] = Stability of the compound in pH 1.2 artificial gastric fluid containing HCl, NaCl and pepsin assessed as parent compound remaining at 100 uM after 1 hr by HPLC-MS analysis; method in brief: as §3
[23] = target: T4, Aryl hydrocarbon receptor; test: Activation of AhR in human HepG2 cells assessed as induction of CYP1A1 mRNA expression after 18 hrs by RT-PCR method; assay type: ADME, cell-based; method in brief: as §5
[24] = Stability of the compound in pH 1.2 artificial gastric fluid containing HCl, NaCl and pepsin at 100 uM up to 24 hrs by HPLC-MS analysis; method in brief: as §3
[25] = target: T4, Aryl hydrocarbon receptor; test: Activation of AhR in human HepG2 cells assessed as induction of CYP1A1 mRNA expression at 5 to 20 uM after 18 hrs by RT-PCR method; assay type: ADME, cell-based; method in brief: as §5

T1 sequence (Q9NQS5 whole entry, the tested form may be a part): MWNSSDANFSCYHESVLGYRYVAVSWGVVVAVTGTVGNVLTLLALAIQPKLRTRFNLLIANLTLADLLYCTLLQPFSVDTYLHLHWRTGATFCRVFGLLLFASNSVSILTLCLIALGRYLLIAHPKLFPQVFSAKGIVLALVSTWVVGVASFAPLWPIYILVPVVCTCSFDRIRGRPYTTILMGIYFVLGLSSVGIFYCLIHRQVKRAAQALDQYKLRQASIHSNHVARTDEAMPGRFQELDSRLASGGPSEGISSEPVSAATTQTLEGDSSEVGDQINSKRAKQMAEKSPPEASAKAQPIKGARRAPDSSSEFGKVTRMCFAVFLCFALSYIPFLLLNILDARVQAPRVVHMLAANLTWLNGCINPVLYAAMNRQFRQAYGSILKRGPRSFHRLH
G-protein coupled receptor 35 (Homo sapiens), sequence (Q9HC97 whole entry): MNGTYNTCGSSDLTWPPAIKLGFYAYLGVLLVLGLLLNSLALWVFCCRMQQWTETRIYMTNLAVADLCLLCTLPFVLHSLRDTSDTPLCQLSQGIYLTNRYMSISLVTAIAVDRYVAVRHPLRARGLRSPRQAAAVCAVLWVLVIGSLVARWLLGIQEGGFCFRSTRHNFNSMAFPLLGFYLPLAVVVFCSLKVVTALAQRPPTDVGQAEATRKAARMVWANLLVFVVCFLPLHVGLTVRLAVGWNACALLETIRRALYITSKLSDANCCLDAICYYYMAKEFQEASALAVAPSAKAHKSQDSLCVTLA
T3 sequence (O14842 whole entry): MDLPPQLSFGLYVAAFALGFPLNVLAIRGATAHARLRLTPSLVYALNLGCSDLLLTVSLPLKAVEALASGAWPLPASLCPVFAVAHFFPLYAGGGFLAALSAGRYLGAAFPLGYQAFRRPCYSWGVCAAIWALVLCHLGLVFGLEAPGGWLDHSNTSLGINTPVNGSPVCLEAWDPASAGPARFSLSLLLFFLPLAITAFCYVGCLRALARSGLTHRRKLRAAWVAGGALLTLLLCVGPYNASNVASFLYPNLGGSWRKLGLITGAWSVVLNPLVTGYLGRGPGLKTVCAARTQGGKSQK

Compound | Emax [1] [%] | Activity [2] | Activity [3] | pEC50 [4] | inhibition [4] | Stability [5] | Stability [6] | Stability [7] | inhibition [8] | pEC50 [9] | Emax [10] [%] | Activity [13] | Activity [11] | also measured
CCC(c1c[nH]c2ccccc12)c1c[nH]c2ccccc12 | 67 | inactive | inactive | < 5.00 | – | – | – | – | inactive | 5.53 | -24 | inactive | – | Activity [16]: inactive; inhibition [17]: inactive
Cc1ccc2cc3c(ccc4ccccc43)c3c2c1CC3 [3-METHYLCHOLANTHRENE] | – | – | – | – | – | – | – | – | – | – | – | – | – | inhibition [18]: inactive; Activity [19]: Active
CC(C)C(c1c[nH]c2ccccc12)c1c[nH]c2ccccc12 | 167 | inactive | – | < 5.00 | – | – | – | – | inactive | 5.14 | 16 | inactive | – | pEC50 [20]: 5.05; inhibition [17]: inactive

Now from value to molecule, other results behind:

Emax [1] [%] | Activity [2] | Activity [3] | pEC50 [4] | inhibition [4] | Stability [5] | Stability [6] | Stability [7] | inhibition [8] | pEC50 [9] | Emax [10] [%] | Activity [13] | Compound | Activity [11] | also measured
125 | inactive | inactive | 7.10 | Dose-dependent effect | Stable | Stable | Stable | inactive | 5.36 | 117 | inactive | Fc1ccc2[nH]cc(Cc3c[nH]c4ccc(F)cc34)c2c1 | Non-Toxic | Stability [12]: 57%; Ratio EC50 [14]: 54; Activity [15]: Not Active
60 | inactive | inactive | – | Dose-dependent effect | Stable | Stable | Stable | inactive | – | 125 | inactive | c1ccc2c(Cc3c[nH]c4ccccc34)c[nH]c2c1 [ARUNDINE] | Non-Toxic | Stability [21]: 49%; fold change (FC) [10]: 29; Stability [12]: 35%; Stability [22]: 63%; Activity [23]: Dose-dependent effect
99 | inactive | – | 6.95 | – | Stable | Stable | Stable | inactive | 5.22 | 129 | inactive | Fc1cccc2c(Cc3c[nH]c4c(F)cccc34)c[nH]c12 | – | Stability [24]: Stable
385 | inactive | inactive | – | Dose-dependent effect | – | – | – | inactive | – | 131 | inactive | Fc1cc(F)c2[nH]cc(Cc3c[nH]c4c(F)cc(F)cc34)c2c1 | Non-Toxic | Activity [25]: Not Active

Source: ChEMBL document CHEMBL4014307, “Diindolylmethane Derivatives: Potent Agonists of the Immunostimulatory Orphan G Protein-Coupled Receptor GPR84” (J Med Chem, 2017)
